Measured values reported in publication PMC5651187 (Cellular signalling, 2017).
Positions count from the first letter of the chain named.

Legend:
[1] = test system: C1 domain of PKCδ with the corresponding residues in the Vav1 C1 domain; conditions: five amino acids replaced; ref [17]; cited from earlier work
[2] = biological target: Vav1 C1 5X (E9M/E10S/T11P/T24L/Y26K); conditions: ref [17], cited from earlier work
[3] = biological target: Vav1 C1 WT; conditions: GST-tagged C1 domain; NA, no activity; ref [17]; cited from earlier work
[4] = biological target: Vav1 C1 3X (E9M/E10S/T11P); conditions: ref [17], cited from earlier work
[5] = biological target: T1, Vav3 C1 2X (T24L/Y26K) (Homo sapiens, UniProt Q9UKW4, T537L/Y539K); test: [3H]PDBu binding, polyethylene glycol precipitation assay
T1 sequence (Q9UKW4 513-562 T537L/Y539K): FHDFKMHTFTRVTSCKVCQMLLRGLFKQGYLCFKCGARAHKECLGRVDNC
Outline: (§1)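 GST-fused C1 domain, cloned into pGEX-5x-1 and expressed in BL21 cells. Cultures grown in LB at 37°C to OD 0.5, induced with 0.5 mM IPTG, then grown 4 h at 37°C. Cells lysed with bacterial extraction reagent; protein purified and eluted on a GST spin column. Kd for [3H]PDBu determined by polyethylene glycol precipitation. Values are mean ± SEM of three experiments.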

[6] = biological target: Vav1 C1 2X (T24L/Y26K); conditions: GST-tagged C1 domain; NA, no activity; ref [17]; cited from earlier work
[7] = biological target: T2, Vav2 C1 5X (D9M/K10S/T11P/T24L/Y26K) (Homo sapiens, UniProt P52735, D532M/K533S/T534P/T547L/Y549K); test: [3H]PDBu binding, polyethylene glycol precipitation assay
T2 sequence (P52735 523-572 D532M/K533S/T534P/T547L/Y549K): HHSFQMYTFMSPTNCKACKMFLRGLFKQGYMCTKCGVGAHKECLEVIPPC
Outline: as §1

[8] = biological target: T3, Vav3 C1 5X (T9M/R10S/V11P/T24L/Y26K) (Homo sapiens, UniProt Q9UKW4, R523S/T522M/T537L/V524P/Y539K); test: as above
T3 sequence (Q9UKW4 513-562 T522M/R523S/V524P/T537L/Y539K): T1 sequence (Q9UKW4 513-562 T537L/Y539K) with T10M, R11S, V12P
Outline: as §1

[9] = biological target: T4, Vav3 C1 3X (T9M/R10S/V11P) (Homo sapiens, UniProt Q9UKW4, R523S/T522M/V524P); test: [3H]PDBu binding, polyethylene glycol precipitation assay
T4 sequence (Q9UKW4 513-562 T522M/R523S/V524P): T1 sequence (Q9UKW4 513-562 T537L/Y539K) with T10M, R11S, V12P, L25T, K27Y
Outline: as §1, with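 “two replicates.” for “three experiments.”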

[10] = biological target: T5, full length Vav3 wild-type in LNCaP cells (Homo sapiens, UniProt Q9UKW4); test: Membrane translocation of GFP-tagged protein, confocal microscopy; type: cell-based; conditions: 10 μM PMA
T5 sequence (Q9UKW4 1-847): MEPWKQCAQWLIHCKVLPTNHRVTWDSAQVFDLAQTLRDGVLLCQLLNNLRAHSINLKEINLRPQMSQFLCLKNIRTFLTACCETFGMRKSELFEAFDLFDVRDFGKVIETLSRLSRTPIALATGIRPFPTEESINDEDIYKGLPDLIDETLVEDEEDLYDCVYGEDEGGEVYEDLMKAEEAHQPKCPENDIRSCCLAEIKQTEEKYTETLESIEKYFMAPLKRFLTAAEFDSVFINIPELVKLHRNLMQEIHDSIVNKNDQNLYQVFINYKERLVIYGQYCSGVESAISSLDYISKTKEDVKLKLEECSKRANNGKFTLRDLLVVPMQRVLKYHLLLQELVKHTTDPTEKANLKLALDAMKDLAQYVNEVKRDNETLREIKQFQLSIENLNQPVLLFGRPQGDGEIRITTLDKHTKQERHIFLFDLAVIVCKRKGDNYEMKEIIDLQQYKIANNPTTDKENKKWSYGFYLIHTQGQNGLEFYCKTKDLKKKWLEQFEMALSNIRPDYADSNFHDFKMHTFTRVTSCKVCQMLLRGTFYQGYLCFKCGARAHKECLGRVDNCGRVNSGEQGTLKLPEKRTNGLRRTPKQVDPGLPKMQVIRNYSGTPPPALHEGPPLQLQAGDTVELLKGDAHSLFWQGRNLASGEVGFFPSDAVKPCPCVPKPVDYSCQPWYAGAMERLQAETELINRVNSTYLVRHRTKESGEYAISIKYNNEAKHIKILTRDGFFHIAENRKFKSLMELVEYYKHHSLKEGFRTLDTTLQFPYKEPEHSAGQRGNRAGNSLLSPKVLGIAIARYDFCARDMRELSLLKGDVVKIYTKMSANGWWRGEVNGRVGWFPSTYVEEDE
Outline: (§2)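 LNCaP cells (passage 3–20) grown in RPMI 1640 with 10% FBS and 2 mM L-glutamine at 37°C, transfected with GFP constructs at 75% confluency; PMA added 24 h later. Confocal imaging with 488 nm excitation and 535–553 nm emission. Membrane/cytoplasm mean-intensity ratio from 3 membrane and 3 cytoplasm regions (~5 μm²) at 0, 5, 10, 30, 45 min (120 min where indicated). Mean ± SEM, ≥3 cells in each of ≥3 independent experiments; Student's t-test.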

[11] = biological target: T6, Vav3 5X in LNCaP cells (Homo sapiens, UniProt Q9UKW4, R523S/T522M/T537L/V524P/Y539K); test: as above; type: cell-based; conditions: 10 μM PMA
T6 sequence (Q9UKW4 1-847 T522M/R523S/V524P/T537L/Y539K): T5 sequence (Q9UKW4 1-847) with T522M, R523S, V524P, T537L, Y539K
Outline: as §2

[12] = biological target: T7, Vav3 CaWT in LNCaP cells (Homo sapiens, UniProt Q9UKW4); test: as above; type: cell-based; conditions: 10 μM PMA
T7 sequence (Q9UKW4 177-847 limits assumed): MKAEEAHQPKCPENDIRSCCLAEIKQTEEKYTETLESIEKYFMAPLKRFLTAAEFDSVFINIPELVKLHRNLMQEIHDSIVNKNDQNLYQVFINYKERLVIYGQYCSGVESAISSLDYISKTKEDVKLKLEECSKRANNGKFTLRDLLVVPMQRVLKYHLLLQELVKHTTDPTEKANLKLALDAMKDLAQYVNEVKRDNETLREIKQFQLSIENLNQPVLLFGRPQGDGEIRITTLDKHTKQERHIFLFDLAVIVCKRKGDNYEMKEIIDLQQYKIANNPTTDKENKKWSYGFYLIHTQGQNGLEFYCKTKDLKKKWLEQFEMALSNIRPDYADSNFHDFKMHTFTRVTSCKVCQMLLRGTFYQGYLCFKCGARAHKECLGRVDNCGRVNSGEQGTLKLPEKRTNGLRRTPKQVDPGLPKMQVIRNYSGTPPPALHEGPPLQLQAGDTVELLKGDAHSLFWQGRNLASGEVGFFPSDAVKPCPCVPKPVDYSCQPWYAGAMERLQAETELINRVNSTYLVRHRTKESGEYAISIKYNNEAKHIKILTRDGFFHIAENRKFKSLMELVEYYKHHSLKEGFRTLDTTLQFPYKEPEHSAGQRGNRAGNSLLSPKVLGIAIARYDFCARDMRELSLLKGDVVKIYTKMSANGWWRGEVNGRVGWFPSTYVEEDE
Outline: as §2

[13] = GST-tagged C1 domain, mean ± SEM of triplicate experiments

| SMILES | PDBu binding affinity [1] | Kd ([2]; GST-tagged C1 domain) [nM] | Relative to PKCδ C1b [2] [×] | Kd [3] | Kd ([4]; GST-tagged C1 domain) [µM] | Relative to PKCδ C1b [4] | Relative to PKCδ C1b [5] [×] | Kd [5, 13] [nM] | Kd [6] | Relative to PKCδ C1b [7] [×] | Kd [7, 13] [nM] | Relative to PKCδ C1b [8] [×] | Kd [8, 13] [nM] | Relative to PKCδ C1b [9] [×] | Kd ([9]; GST-tagged C1 domain, mean ± SEM, only 2 replicates) [nM] | membrane translocation in response to phorbol ester [10] | membrane translocation in response to phorbol ester [11] | membrane translocation in response to phorbol ester [12] |
| --- | --- | --- | --- | --- | --- | --- | --- | --- | --- | --- | --- | --- | --- | --- | --- | --- | --- | --- |
| CCCC(=O)O[C@@H]1[C@@H](C)[C@@]2(O)[C@@H](C=C(CO)C[C@]3(O)C(=O)C(C)=C[C@@H]23)[C@@H]2C(C)(C)[C@]12OC(=O)CCC [PDBu, Phorbol 12,13-dibutyrate] | abolished detectable PDBu binding affinity | 1.05 ± 0.14 | 5.4 | no detectable binding | 7.33 ± 0.49 | 38,000 × | 938 | 188 ± 35 | did not restore phorbol ester binding | 3370 | 650.7 ± 2.6 | 23.5 | 4.7 ± 0.8 | 4380 | 840 ± 120 |  |  |  |
| CCCCCCCCCCCCCC(=O)O[C@@H]1[C@@H](C)[C@@]2(O)[C@@H](C=C(CO)C[C@]3(O)C(=O)C(C)=C[C@@H]23)[C@@H]2C(C)(C)[C@]12OC(C)=O [PMA, phorbol 12-myristate 13-acetate] |  |  |  |  |  |  |  |  |  |  |  |  |  |  |  | neither the wild-type Vav3 nor the Vav3 CaWT translocated | became visible after 10 min but became more evident after 2 h | neither the wild-type Vav3 nor the Vav3 CaWT translocated |
